Screens (PubChem BioAssay)
Shown are actives, neighbours in structure and some others; about 2.4% of the full set was active somewhere.
PGC1a acetyl inh: inhibitors of PGC1a acetylation signal, primary screen, cell-based, U2OS, AlphaScreen, inhibitor mode; AlphaScreen anti-acetyl-lysine; with virally co-expressed GCN5 acetyltransferase; actives 0.17% (n = 350,000); inhibition, % at 15.6 µM; AID 651687, 2012;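 active means every replicate shows inhibition of at least 40%; inconclusive means mean inhibition at least 40% but some replicate below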
Casp6 inh: human caspase-6 inhibitors, primary screen, biochemical, VEID-R110 fluorescence, single point, set 2. P55212. purified caspase-6, Z-VEID-R110 cleavage fluorescence. inhibition, % at 12.5 µM. actives 0.53% (n = 350,000);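 active means mean inhibition across replicates at least about 35%, with every replicate also reaching that limit, limit read from the data; inconclusive means only one of the two criteria met; inactive means neither criterion met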
Target sequence (P55212 24-179 limits assumed): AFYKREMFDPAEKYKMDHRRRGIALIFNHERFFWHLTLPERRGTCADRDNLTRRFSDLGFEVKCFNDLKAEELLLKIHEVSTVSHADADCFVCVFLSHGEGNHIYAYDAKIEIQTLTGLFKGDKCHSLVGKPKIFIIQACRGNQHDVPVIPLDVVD
Target sequence (P55212 194-293 limits assumed): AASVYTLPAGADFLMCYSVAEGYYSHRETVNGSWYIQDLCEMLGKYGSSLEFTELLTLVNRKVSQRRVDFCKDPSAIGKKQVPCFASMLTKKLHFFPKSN
ERAP1 inh: human ERAP1 aminopeptidase inhibitors, primary screen, biochemical, single point, plate reader | recombinant ERAP1, Leu-AMC fluorescence, 60 min | inhibition, % at 10.7 µM | actives 0.15% (n = 340,000) | AID 652197, 2013;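 active means mean replicate inhibition of at least 30%, or all replicates individually reaching that 30% level; inactive means mean below 30% and not every replicate reaching it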
S100A4 MyoIIA: inhibitors of S100A4-myosin IIA peptide binding, primary screen, biochemical, fluorescence polarization, TAMRA-MyoIIA peptide; AID 652163, 2013; Protein S100-A4 (Homo sapiens), P26447; actives 0.14% (n = 360,000); inhibition, % at 10.7 µM;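 active means mean inhibition of at least 70% across replicates, with every replicate also reaching that level; inconclusive means mean inhibition reaches 70% but some replicates fall short; inactive means mean inhibition below 70%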
Target sequence (P26447 whole entry, looked up): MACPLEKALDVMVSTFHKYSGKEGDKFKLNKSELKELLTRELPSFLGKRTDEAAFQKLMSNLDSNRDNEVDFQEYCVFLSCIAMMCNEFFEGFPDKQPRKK
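Material: human S100A4 monomer with TAMRA-labelled myosin IIA peptide; buffer or medium: HEPES pH 7.2 with CaCl2, KCl, NaCl, DTT, Triton; compound dosing: one concentration per compound; schedule: 5 min incubation before reading; benchmarks: neutral control DMSO, positive control TFP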
ARNT TACC3 PPI: disruptors of ARNT/TACC3 protein interaction, primary screen, biochemical, AlphaScreen, single concentration. AID 623870, 2012. AlphaScreen His-ARNT PAS-B/GST-TACC3 binding, luminescence; TACC3 fragment carries E629A point mutation. inhibition, % at 9.99 µM. actives 0.66% (n = 390,000). Transforming acidic coiled-coil-containing protein 3 (Homo sapiens), Q9Y6A5;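 active means mean inhibition of replicates at least 50% and at least half of replicates each reaching 50%; inconclusive means half or more replicates reach 50% but mean below 50%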
rRNA inh HTS: reduced GFP signal of wild-type E. coli, primary screen, bacterial rRNA inhibitor project, GFP/RFP fluorescence, OD600, single point; E. coli WT GFP vs humanized-ribosome RFP mutants, 24 h; active compounds read low; DMSO median 0, no signal -100; GFP signal change (wild-type ribosome), % (concentration not given with the values); actives 1.6% (n = 350,000); AID 720706, 2013;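 active means significant combined selectivity score with lowered wild-type GFP, culture density cut under 30%, mutant RFP and density less affected; inactive means any of these conditions unmet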
AID977621: growth inhibition of wild-type GFP E. coli, dose response, H69 mutant RFP, cherry-pick; shares compounds with rRNA inh HTS; 1,900 tested, under 10 active; E. coli wild-type GFP strain growth, fluorescence, 24 h; activity change, negative = inhibition at 50 µM;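 active means Wild-type ribosome reporter drop at least double the humanized mutant ribosome reporter drop, growth loss under a set limit; inconclusive means no clear call, values can overlap the other calls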;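 further: wild-type GFP and H69 mutant RFP strains grown together 50/50 in each well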
AID977628: E. coli growth inhibition, wild-type GFP versus h24 humanized RFP strain, dose response, h24 mutant RFP vs wild-type GFP, cherry-pick; shares compounds with rRNA inh HTS; E. coli WT GFP strain growth, fluorescence, 24 h; activity change, negative = inhibition at 50 µM; 1,900 tested, under 10 active; AID 977628, 2014;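 active means compound lowering the normal-ribosome reporter at least twice as much as the humanized-ribosome reporter, growth loss under a set limit; inconclusive means no clear call, values can overlap the other calls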;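 further: wild-type GFP and h24 humanized RFP strains co-cultured 1 to 1 per well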
Large screens that a line does not name were inactive (follow-up assays come after a bar, where shown).

CS(=O)(=O)NCCSc1cc(C(F)(F)F)nc2ccccc12	rRNA inh HTS -20 (no result: PGC1a acetyl inh) | AID977628 inconclusive
CCC(=O)N1CC[C@H]2[C@H](CO)Nc3ccc(-c4ccc(C(=O)N(C)C)cc4)cc3[C@H]21	none
Cc1ccc(NCC(=O)c2ccc(C)cc2)cc1	rRNA inh HTS -18 | AID977621 inactive | AID977628 inactive
CCC(C(=O)NCCCN1CCN(C)CC1)n1nc(C)c2sc3ccccc3c2c1=O (stereo not drawn)	none
C[C@@H]1CCCCO[C@H](CN(C)C(=O)CCCN(C)C)[C@@H](C)CN([C@H](C)CO)C(=O)c2cc(NC(=O)Nc3cccc4ccccc34)ccc2O1	none | AID977621 inconclusive | AID977628 inactive
O=C(NCc1ccccc1)c1ccc(/C=N/O)nc1	none (no result: PGC1a acetyl inh, Casp6 inh, ERAP1 inh, S100A4 MyoIIA, rRNA inh HTS)
COc1cccc(CNC(=O)CN(C)S(=O)(=O)c2ccc3c(c2)CC(C)N3C(C)=O)c1 (stereo not drawn)	none
CCOC(=O)C(CC)Sc1cc(C)nc2ccc(OC)cc12 (stereo not drawn)	rRNA inh HTS -30.1 | AID977621 inactive
Cc1ccc(S(=O)(=O)N/N=C\c2cc3c(cc2Br)OCO3)cc1	none (no result: Casp6 inh, ERAP1 inh, S100A4 MyoIIA, rRNA inh HTS)
CC(=O)c1c(C)[nH]c(C(=O)Nc2nc(C)cs2)c1C	rRNA inh HTS -21 | AID977621 inactive | AID977628 inactive
COCC(=O)Nc1ccc2c(c1)[C@@H]1C[C@H](CC(=O)NCC3CC3)O[C@@H](CO)[C@@H]1O2	none
CC(=O)Nc1ccc(NC(=O)C2(C)Cc3c(-c4ccc5c(c4)OCO5)ccnc3O2)cc1 (stereo not drawn)	none (no result: ARNT TACC3 PPI)
O=C(Nc1ccc(F)cc1)Nc1ccc2c(c1)[C@H]1C[C@@H](CC(=O)N3CCOCC3)O[C@@H](CO)[C@H]1O2	none
Cn1cc(CN2CCCC(C(=O)Nc3cccc(-c4cc5ccccc5[nH]4)c3)C2)cn1 (stereo not drawn)	rRNA inh HTS -33 (no result: PGC1a acetyl inh) | AID977621 inactive | AID977628 inactive
O=C(CCN1CCCCC1)N[C@H]1CC[C@@H](CCNS(=O)(=O)c2ccc(F)cc2)O[C@H]1CO	none
Cc1c(Cc2ccc3c(c2)OCO3)sc(NC(=O)c2cccc3ccccc23)c1C(N)=O	none (no result: PGC1a acetyl inh)
C[C@H]1CN([C@@H](C)CO)C(=O)Cc2cc(NC(=O)Nc3cccc4ccccc34)ccc2O[C@H]1CN(C)S(=O)(=O)c1cccs1	none (no result: Casp6 inh, ERAP1 inh, S100A4 MyoIIA)
Cc1cc(-c2ccc(C)c(S(=O)(=O)NCC3CCN(Cc4ccccc4F)CC3)c2)on1	rRNA inh HTS -16.1 | AID977621 inactive | AID977628 inactive
Cc1cc([N+](=O)[O-])nn1CC(=O)Nc1cc(F)ccc1F	rRNA inh HTS -18 (no result: PGC1a acetyl inh, ERAP1 inh) | AID977621 inactive | AID977628 inconclusive
CC(C)CC(=O)NC(=S)Nc1cccc(NC(=O)c2ccccc2Cl)c1	none (no result: PGC1a acetyl inh, Casp6 inh, ERAP1 inh, S100A4 MyoIIA, rRNA inh HTS)
COc1ccc(N2CCN(C(=O)CSc3ccccc3)CC2)cc1	none (no result: Casp6 inh, ERAP1 inh, S100A4 MyoIIA, rRNA inh HTS)
Cc1ccoc1C(=O)Nc1ccc2ccccc2c1	rRNA inh HTS -20.2 (no result: PGC1a acetyl inh) | AID977621 inactive
O=[N+]([O-])c1ccc2c(c1)nnn2-c1ccccc1	none
Cc1ccccc1CSc1nn2c(=O)c(C)nnc2s1	none
CCc1ccc(CN2CCCC(CNS(=O)(=O)c3ccc(OC)cc3)C2)cc1 (stereo not drawn)	rRNA inh HTS -22 (no result: PGC1a acetyl inh) | AID977621 inactive | AID977628 inconclusive
c1ccc2c(c1)Nc1cc3ccccc3cc1S2	rRNA inh HTS -21.0 | AID977621 inactive | AID977628 inactive
O=[N+]([O-])c1ccc(-[n+]2nc(-c3ccccc3)nn2-c2ccccc2)cc1	rRNA inh HTS -22 (no result: PGC1a acetyl inh) | AID977628 inconclusive
C[C@H]1CN([C@@H](C)CO)C(=O)c2cc(-c3ccc(C#N)cc3)cnc2O[C@@H]1CN(C)C(=O)Nc1ccc(F)cc1	none
CCC(=O)Nc1ccc2c(c1)OC[C@@H](C)N(Cc1cccc(F)c1)C[C@H](C)[C@H](OC)CN(C)C2=O	none
COc1ccc(NS(=O)(=O)c2cccc(C(=O)N/N=C/c3c(F)c(F)c(F)c(F)c3F)c2)cc1	none
COc1ccc(OC)c(-c2nn(-c3ccccc3)cc2C(=O)N2CCc3ccccc3C2)c1	rRNA inh HTS -16 | AID977621 inactive
CC(C)NC(=O)Nc1ccc2c(c1)C(=O)N([C@@H](C)CO)C[C@H](C)[C@H](CN(C)S(=O)(=O)c1cn(C)cn1)OCCCC[C@@H](C)O2	none
O=C(O)C1C2C=CC(C2)C1C(=O)Nc1ccc2c(c1)OCCO2 (stereo not drawn)	none (no result: Casp6 inh, ERAP1 inh, S100A4 MyoIIA, rRNA inh HTS)
COc1ccc(Cl)cc1NC(=O)CN(C)CC(=O)Nc1ccccc1-c1ccccc1	rRNA inh HTS -24 | AID977621 inactive
CNC(=O)c1sc(-c2ccccn2)nc1C	rRNA inh HTS -23 | AID977621 inactive | AID977628 inactive
C[C@H]1CN([C@@H](C)CO)C(=O)c2cccc(NS(C)(=O)=O)c2O[C@@H]1CN(C)C(=O)Nc1cccc2ccccc12	none
C[C@H]1CN([C@@H](C)CO)C(=O)c2cc(NC(=O)CCCN(C)C)ccc2O[C@H]1CN(C)S(=O)(=O)c1cccs1	none
CC(=O)Nc1ccc(NS(=O)(=O)c2ccc(Cl)s2)cc1	rRNA inh HTS -20 (no result: PGC1a acetyl inh) | AID977628 inconclusive
COc1ccc(C2c3sc(=O)[nH]c3SC3C4CCC(C4)C23)cc1 (stereo not drawn)	none (no result: Casp6 inh, ERAP1 inh, S100A4 MyoIIA, rRNA inh HTS)
CC(=O)NS(=O)(=O)c1ccc(NC(=O)COc2ccc(C(=O)c3ccccc3)cc2)cc1	rRNA inh HTS -27 (no result: PGC1a acetyl inh) | AID977621 inconclusive
CC(C)Cn1c(=O)c2ccccc2c2ccccc2c1=O	rRNA inh HTS -28 | AID977621 inactive
COc1ccc(S(=O)(=O)Nc2ccc3c(c2)C(=O)N([C@@H](C)CO)C[C@@H](C)[C@H](CN(C)C(=O)Nc2ccc(C(F)(F)F)cc2)OCCCC[C@H](C)O3)cc1	none
